The record followed here is ChEMBL document CHEMBL4145481, “Synthesis and biological evaluation of novel bavachinin analogs as anticancer agents” (Eur J Med Chem, 2018).

Test [1] has as its target T1, Peroxisome proliferator-activated receptor gamma (Mus musculus, UniProt P37238).
T1 sequence (P37238 whole entry): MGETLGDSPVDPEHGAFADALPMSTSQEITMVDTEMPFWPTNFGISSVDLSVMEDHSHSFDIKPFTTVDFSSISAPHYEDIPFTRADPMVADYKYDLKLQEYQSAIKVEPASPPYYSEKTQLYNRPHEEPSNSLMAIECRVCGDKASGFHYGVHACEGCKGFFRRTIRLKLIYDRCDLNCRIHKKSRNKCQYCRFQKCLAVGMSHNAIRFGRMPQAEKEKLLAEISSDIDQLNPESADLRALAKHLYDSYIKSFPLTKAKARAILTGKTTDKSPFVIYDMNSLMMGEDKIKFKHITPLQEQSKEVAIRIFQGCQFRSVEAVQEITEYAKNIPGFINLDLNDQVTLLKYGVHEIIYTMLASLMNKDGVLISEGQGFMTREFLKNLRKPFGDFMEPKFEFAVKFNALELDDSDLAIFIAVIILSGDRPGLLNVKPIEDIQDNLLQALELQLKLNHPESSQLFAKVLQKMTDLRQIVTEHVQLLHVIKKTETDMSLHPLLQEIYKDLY
Description: Agonist activity at mouse PPARgamma expressed in 293T cells by dual luciferase reporter gene assay. Type of test: cell-based.

In test [2] the test system is MCF7. The test can be described thus: Cytotoxicity against human MCF7 cells assessed as growth inhibition after 48 hrs by SRB assay. The format is functional, cell-based. Particulars: MCF7, 48 h. In outline:
(§1)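 Cells were grown in RPMI-1640 with 10% FBS and penicillin/streptomycin at 37°C, 5% CO₂. Seeding was PC-3 7000, MCF-7 8000, A549 7500 and HCT-116 7000 cells/well, with 24 h attachment. Cells were exposed to 1, 5, 10, 30 and 50 μM for 48 h, with a 5-fluorouracil reference. Cells were TCA-fixed (1 h, 4°C) and stained with 0.4% SRB. Bound dye was dissolved in 10 mM Tris pH 10.4 and read at 540 nm. IC50 came from the concentration-response.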

The test system of test [3] is PC-3. The test can be described thus: Cytotoxicity against human PC3 cells assessed as growth inhibition after 48 hrs by SRB assay. The format is functional, cell-based. Particulars: PC-3, 48 h. In outline:
as §1

The test system of test [4] is HCT-116. The test can be described thus: Cytotoxicity against human HCT116 cells assessed as growth inhibition after 48 hrs by SRB assay. The format is functional, cell-based. Particulars: HCT-116, 48 h. In outline:
as §1

For test [5], the system named is HCT-116. The test can be described thus: Antimigratory activity against human HCT116 cells assessed as inhibition of wound closure up to 24 hrs by wound scratch assay. Type of test: functional, cell-based. In short, it runs like this: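 HCT-116 cells were plated at 8×10^5/well and grown to 70–80% confluence, then serum-starved 24 h. The monolayer was scratched with a pipette tip and treated at 3.6, 7.2 and 14.4 μM for 24 h. Wounds were imaged at 0 and 24 h (20x). Percent wound closure was computed from wound areas relative to control; means ± SD, n = 3.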

Test [6] relates to A549. Description: Cytotoxicity against human A549 cells assessed as growth inhibition after 48 hrs by SRB assay. Type of test: functional, cell-based. Particulars: A549, 48 h. In outline: as §1
The subject of test [7] is HCT-116. The test can be described thus: Anticlonogenic activity against human HCT116 cells incubated for 24 hrs measured up to 14 days by crystal violet staining-based assay. Type of test: functional, cell-based. In short, it runs like this:
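HCT-116 cells (8x10^4/mL/well) were treated 24 h at 3.6, 7.2 and 14.4 μM. They were then trypsinized and re-seeded at 1000 cells/well, and grown about 14 days to colonies of >50 cells. Colonies were fixed in 4% formaldehyde and stained with 0.5% crystal violet. Colony number was expressed relative to untreated control, with 5-fluorouracil as reference; means ± SD, n = 3.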

For test [8], the system named is A549. The test can be described thus: Cytotoxicity against human A549 cells assessed as growth inhibition at 50 uM after 48 hrs by SRB assay relative to control. The format is functional. Particulars: A549, 48 h, read-out: GI. In outline:
(§2)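 SRB growth-inhibition run in RPMI-1640/10% FBS at 37°C, 5% CO₂. Cell lines were seeded (PC-3 7000, MCF-7 8000, A549 7500, HCT-116 7000/well) and attached 24 h. The treatment series included 50 μM, with 48 h exposure. Cells were cold-TCA fixed and stained with 0.4% SRB. Dye was solubilized in 10 mM Tris pH 10.4 and read at 540 nm against untreated control.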

Test [9] has as its system HCT-116. Description: Induction of mitochondrial membrane potential loss in human HCT116 cells after 24 hrs by rhodamine123 staining based fluorescence microscopic analysis. The format is functional, cell-based. In outline:
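Cells were seeded at 1×10^6/1.5 mL/well and treated 24 h at 3.6, 7.2 and 14.4 μM, with 5-FU at 5 μM as reference. Rhodamine-123 (10 nM) was added for the final 1 h. After a PBS wash, fluorescence was imaged by microscopy.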

Test [10] relates to HCT-116. The test can be described thus: Cytotoxicity against human HCT116 cells assessed as growth inhibition at 50 uM after 48 hrs by SRB assay relative to control. The format is functional. Particulars: HCT-116, 48 h, read-out: GI. In outline:
as §2

The subject of test [11] is PC-3. Description: Cytotoxicity against human PC3 cells assessed as growth inhibition at 50 uM after 48 hrs by SRB assay relative to control. Type of test: functional. Particulars: PC-3, 48 h, read-out: GI. In outline:
as §2

Test [12] deals with HCT-116. Description: Induction of morphological changes in human HCT116 cells assessed as cell shrinkage after 24 hrs by phase contrast microscopic analysis. Type of test: functional, cell-based. In short, it runs like this:
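HCT-116 cells were exposed 24 h to 3.6, 7.2 and 14.4 μM, alongside an untreated control. Morphology was photographed by phase contrast microscopy at 20x.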

The test system of test [13] is MCF7. The test can be described thus: Cytotoxicity against human MCF7 cells assessed as growth inhibition at 50 uM after 48 hrs by SRB assay relative to control. Particulars: MCF7, 48 h, read-out: GI. The format is functional. In outline: as §2
Test [14] deals with HCT-116. Description: Induction of apoptosis in human HCT116 cells assessed as PARP cleavage at 3.6 uM after 24 hrs by Western blot analysis. Type of test: functional, cell-based. In outline:
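HCT-116 cells were treated 24 h at 3.6, 7.2 and 14.4 μM. RIPA whole-cell lysates with protease/phosphatase inhibitors were BCA-quantified. Equal protein was run on 10% SDS-PAGE and transferred to PVDF, then blocked with 5% BSA/TBST for 1 h. Blots were probed with anti-PARP (1:1000) and β-actin (1:500, loading control) plus HRP secondaries. The read-out was the 89 kDa cleaved fragment.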

Test [15] has as its system HepG2. Description: Cytotoxicity against human HepG2 cells. The format is functional, cell-based.

Active and inactive are the calls of the source. The rule behind the calls is not given here.

Turning to `COc1cc2c(cc1CC=C(C)C)C(=O)C[C@@H](c1ccc(OC(C)=O)cc1)O2`, a half-maximal effect in [1] (EC50) was put at 0.78 µM.

On to `COc1ccc([C@@H]2C/C(=N/OCc3cn(-c4ccc(C(N)=O)cc4)nn3)c3cc(CC=C(C)C)c(OC)cc3O2)cc1`, for which the IC50 worked out at 11.7 µM in test [2], 16.1 µM in test [3], 7.13 µM in [4] and 7.72 µM in [6]. In [5], the inhibition result is “Dose-dependent effect”. The Activity entry in [7], in test [9] and in test [12] was “Dose-dependent effect” in each case. Also, the inhibition of growth at 50 µM in [8], in test [10], in [11] and in test [13] was 100% in each case. For the same compound, the outcome in test [14] was Active.

Consider `COc1cc2c(cc1CC=C(C)C)C(=O)C[C@@H](c1ccc(OC(=O)c3ccc([N+](=O)[O-])cc3)cc1)O2`, for which the EC50 in [1] was found to be 0.43 µM.

On to `COc1cc2c(cc1CC=C(C)C)C(=O)C[C@@H](c1ccc(OC3O[C@H](CO)[C@@H](O)[C@H](O)[C@H]3O)cc1)O2` (stereo partly specified), for which inhibition in test [15] was half-maximal at 48.5 µM (IC50).
